Data taken from ChEMBL document CHEMBL4118127, “Structure activity relationship studies on rhodanines and derived enethiol inhibitors of metallo-β-lactamases” (Bioorg Med Chem, 2018).
The source made the active and inactive calls.

Tests used:
Bacteria [1] = assay: Inhibition of recombinant bacterial NDM1 expressed in Escherichia coli BL21 (DE3) cells at 100 uM using FC5 as fluorogenic reporter substrate preincubated at 10 to 300 mins followed by substrate addition
Bacteria [2] = assay: Inhibition of recombinant bacterial IMP1 expressed in Escherichia coli BL21 (DE3) cells at 100 uM using FC4-FC5 as substrate by fluorescence-based assay
Bacteria [3] = assay: Inhibition of recombinant full-length bacterial His6-tagged VIM2 (27 to 266 residues) expressed in Escherichia coli BL21 (DE3) cells at 100 uM using FC4-FC5 as substrate by fluorescence-based assay
[4] = target: T1, Metallo-beta-lactamase type 2 (Bacillus cereus) (UniProt P04190); assay: Inhibition of recombinant bacterial BC2 expressed in Escherichia coli BL21 (DE3) cells at 100 uM using FC4-FC5 as substrate by fluorescence-based assay
T1 sequence (whole entry): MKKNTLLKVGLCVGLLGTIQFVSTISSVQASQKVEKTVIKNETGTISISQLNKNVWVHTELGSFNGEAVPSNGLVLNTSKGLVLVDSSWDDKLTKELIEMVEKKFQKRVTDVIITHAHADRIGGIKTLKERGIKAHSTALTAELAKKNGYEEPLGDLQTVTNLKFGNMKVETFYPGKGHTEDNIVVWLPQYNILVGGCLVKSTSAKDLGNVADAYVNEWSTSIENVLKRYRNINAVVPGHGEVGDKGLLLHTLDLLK

[5] = target: Metallo-beta-lactamase type 2 (Aeromonas hydrophila) (UniProt P26918); assay: Inhibition of Aeromonas hydrophila CphA at 100 uM using fluorogenic cephalosporin as substrate
Sequence of Metallo-beta-lactamase type 2 (Aeromonas hydrophila) (P26918 whole entry, the tested form may be a part): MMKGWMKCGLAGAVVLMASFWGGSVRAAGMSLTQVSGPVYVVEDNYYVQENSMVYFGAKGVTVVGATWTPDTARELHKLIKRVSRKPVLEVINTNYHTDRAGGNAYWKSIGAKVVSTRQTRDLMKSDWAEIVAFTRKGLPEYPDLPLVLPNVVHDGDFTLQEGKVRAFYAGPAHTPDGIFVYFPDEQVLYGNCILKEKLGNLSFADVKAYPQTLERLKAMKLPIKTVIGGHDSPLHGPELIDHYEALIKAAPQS

Bacteria [6] = assay: Inhibition of recombinant full-length bacterial His6-tagged SPM1 (29 to 276 residues) expressed in Escherichia coli BL21 (DE3) cells at 100 uM using FC4-FC5 as substrate by fluorescence-based assay
[7] = target: Beta-lactamase TEM (Bacteria) (UniProt P62593); assay: Inhibition of recombinant N-terminal His-tagged Escherichia coli TEM1 (24 to 286 residues) expressed in Escherichia coli BL21(DE3) using FC5 as substrate assessed as residual activity at 200 uM
Sequence of Beta-lactamase TEM (Bacteria) (P62593 whole entry, the tested form may be a part): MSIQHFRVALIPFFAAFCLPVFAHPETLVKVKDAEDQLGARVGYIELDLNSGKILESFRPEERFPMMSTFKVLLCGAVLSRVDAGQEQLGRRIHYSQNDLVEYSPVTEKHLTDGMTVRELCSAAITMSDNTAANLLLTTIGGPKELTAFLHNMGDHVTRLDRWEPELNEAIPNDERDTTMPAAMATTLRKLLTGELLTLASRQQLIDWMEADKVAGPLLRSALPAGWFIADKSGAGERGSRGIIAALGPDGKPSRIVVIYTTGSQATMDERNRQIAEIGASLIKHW

[8] = target: Beta-lactamase (Escherichia coli K-12) (UniProt P00811); assay: Inhibition of recombinant Escherichia coli AmpC at 200 uM using FC5 as substrate preincubated at 10 to 300 mins followed by substrate addition
Sequence of Beta-lactamase (Escherichia coli K-12) (P00811 whole entry): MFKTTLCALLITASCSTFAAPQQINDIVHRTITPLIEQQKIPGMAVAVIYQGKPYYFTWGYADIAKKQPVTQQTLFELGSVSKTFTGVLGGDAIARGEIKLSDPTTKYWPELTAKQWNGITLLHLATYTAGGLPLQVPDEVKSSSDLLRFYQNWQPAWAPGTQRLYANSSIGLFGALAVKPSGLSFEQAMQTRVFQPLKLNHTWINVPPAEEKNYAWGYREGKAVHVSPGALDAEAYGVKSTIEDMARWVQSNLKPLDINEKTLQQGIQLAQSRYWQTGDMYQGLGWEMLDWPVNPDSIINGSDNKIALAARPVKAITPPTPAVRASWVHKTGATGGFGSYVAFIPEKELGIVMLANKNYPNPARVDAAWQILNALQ

[9] = target: Beta-lactamase CTX-M (Escherichia coli) (UniProt Q9EXV5); assay: Inhibition of recombinant Escherichia coli EO516 N-terminal His6-tagged CTX-M using FC5 as substrate at 200 uM preincubated at 10 to 300 mins followed by substrate addition
Bacteria [10] = assay: Inhibition of recombinant full-length bacterial His6-tagged VIM2 (27 to 266 residues) expressed in Escherichia coli BL21 (DE3) cells using FC4-FC5 as substrate assessed as residual activity at 100 uM by fluorescence-based assay
[11] = target: Beta-lactamase OXA-10 (Pseudomonas aeruginosa) (UniProt P14489); assay: Inhibition of recombinant Pseudomonas aeruginosa OXA-10 at 200 uM using FC5 as substrate
Sequence of Beta-lactamase OXA-10 (Pseudomonas aeruginosa) (P14489 whole entry, the tested form may be a part): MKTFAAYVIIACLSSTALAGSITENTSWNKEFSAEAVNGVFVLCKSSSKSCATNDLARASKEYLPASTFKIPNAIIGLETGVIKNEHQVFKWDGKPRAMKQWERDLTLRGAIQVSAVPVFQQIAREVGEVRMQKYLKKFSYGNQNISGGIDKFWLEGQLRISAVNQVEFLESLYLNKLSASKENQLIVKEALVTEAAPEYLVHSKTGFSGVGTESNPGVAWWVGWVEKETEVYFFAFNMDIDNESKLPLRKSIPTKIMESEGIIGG

[12] = target: Beta-lactamase TEM (Bacteria) (UniProt P62593); assay: Inhibition of recombinant N-terminal His-tagged Escherichia coli TEM1 (24 to 286 residues) expressed in Escherichia coli BL21(DE3) at 200 uM using FC5 as substrate
Bacteria [13] = assay: Inhibition of recombinant bacterial IMP1 expressed in Escherichia coli BL21 (DE3) cells using FC4-FC5 as substrate assessed as residual activity at 100 uM by fluorescence-based assay
In short: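 IMP-1 was incubated with inhibitor for 10 min before substrate was added. Residual activity was calculated from the initial rate of FC5 hydrolysis.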

[14] = target: Beta-lactamase OXA-10 (Pseudomonas aeruginosa) (UniProt P14489); assay: Inhibition of recombinant Pseudomonas aeruginosa OXA-10 using FC5 as substrate assessed as residual activity at 200 uM
[15] = target: Beta-lactamase (Escherichia coli K-12) (UniProt P00811); assay: Inhibition of recombinant Escherichia coli AmpC assessed as residual activity at 200 uM using FC5 as substrate preincubated at 10 to 300 mins followed by substrate addition

inhibition [8] | inhibition [9] | inhibition [11] | inhibition [12] | SMILES | Activity (Bacteria [10]) | Activity (Bacteria [13]) | other results
– | – | – | – | O=C(O)C(O)Cc1ccccc1 (configuration not stated) | – | – | inhibition (Bacteria [1]): inactive; inhibition (Bacteria [2]): inactive; inhibition (Bacteria [3]): inactive; inhibition [4]: inactive; inhibition [5]: inactive; inhibition (Bacteria [6]): inactive
– | – | – | – | O=C(O)/C(S)=C/c1c2ccccc2cc2ccccc12 | – | – | Activity [7]: 40%
inactive | inactive | inactive | inactive | O=C(O)/C(O)=C/c1ccc(F)cc1 | 100% | 100% | –
– | – | – | – | O=C(O)C(O)c1ccccc1 (configuration not stated) | – | – | inhibition (Bacteria [1]): inactive; inhibition (Bacteria [2]): inactive; inhibition (Bacteria [3]): inactive; inhibition [4]: inactive; inhibition [5]: inactive; inhibition (Bacteria [6]): inactive
– | – | – | – | CN1CCN(NC(=O)CN2C(=O)/C(=C/c3c4ccccc4cc4ccccc34)SC2=S)CC1 | – | – | Activity [14]: 41%; Activity [15]: 1%
inactive | inactive | inactive | inactive | CC1=N/C(=C\c2ccc(F)cc2)C(=O)O1 | 100% | 100% | –
inactive | inactive | inactive | inactive | O=C(O)/C(S)=C/c1ccc(Br)cc1 | – | – | –
inactive | inactive | inactive | inactive | O=C(O)/C(S)=C/c1c(F)ccc(F)c1F | – | – | –

SMILES | inhibition [8] | inhibition [9] | inhibition [11] | inhibition [12] | Activity (Bacteria [10]) | Activity (Bacteria [13]) | other results
O=P(O)(O)C(S)c1ccc(Br)cc1F (configuration not stated) | inactive | inactive | inactive | inactive | 100% | 100% | –
O=P(O)(O)C(O)c1ccc(Br)cc1F (configuration not stated) | inactive | inactive | inactive | inactive | 100% | 100% | –
